From publication PMC6690187 (Cancer chemotherapy and pharmacology, 2012)

Columns and labels:
[1] = Stability of ML-970 in mouse plasma; assay type: in vitro ADME; conditions: for compound remaining intact: 4°C
In short: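 Mouse plasma was spiked with 1 or 10 μM test compound. Samples were held at 37°C in a water bath (sampled at 5, 10, 20, 30 and 60 min and at 2, 4 and 8 h), at 4°C (0.5–24 h) or at −80°C (1, 2 and 4 weeks). Each sample was extracted and measured by HPLC-UV at 308 nm. Remaining amount was expressed as % of the starting concentration versus time.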

[2] = tested on: mouse plasma proteins; test: Binding to mouse plasma proteins; assay type: in vitro ADME; conditions: 37°C 1 h
In short: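 Test compound added to mouse plasma at 0.1, 1.0 and 10 μM and held at 37°C for 1 h; methanol replaced plasma in controls. Samples were centrifuged through 30 kDa ultrafiltration units at 2,000×g until dry. Filtrate (free, F) and unfiltered solution (total, T) were each measured in triplicate by HPLC-UV at 308 nm. Filter-bound amount (X) was included: % bound = [(T–F–X)/T] × 100.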

[3] = S9 metabolism, mouse hepatic S9 fractions; assay type: in vitro ADME; conditions: mouse S9 1 mg/ml, 10 μM, within an hour of incubation, 37°C
[4] = S9 metabolism, rat hepatic S9 fractions; assay type: in vitro ADME; conditions: rat S9 1 mg/ml, 10 μM, within an hour of incubation, 37°C
[5] = S9 metabolism, human hepatic S9 fractions; assay type: in vitro ADME; conditions: human S9 1 mg/ml, 10 μM, within an hour of incubation, 37°C
[6] = Pharmacokinetic studies in nude mice; assay type: in vivo, female athymic nude mice; conditions: for intact compound in plasma / time to highest plasma concentration: solution formulation
In short: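 Female athymic nude mice (~25 g) received a solution formulation (PEG400/EtOH/Tween 80/D5W) at 20 mg/kg i.v., 50 mg/kg i.p. or 100 mg/kg p.o. Others received a suspension (0.05% Tween 80/saline) at 15 mg/kg i.p. or 100 mg/kg p.o. Heparinized retro-orbital blood was taken from 5 min to 24 h (i.v.) or 10 min to 48 h, with ≥3 samples per time point. Plasma was extracted with acetonitrile and measured by HPLC-UV.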

[7] = Pharmacokinetic and tissue distribution studies in CD-1 mice; assay type: in vivo, female CD-1 mice
[8] = Urinary and fecal excretion after i.v. injection; assay type: in vivo, mice; conditions: i.v. injection 20 mg/kg, first 48 h, parent compound
In short: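 Female nude mice dosed i.v. (20 mg/kg, solution formulation) were housed in metabolic cages, and urine and feces were collected for up to 48 h. Containers and cages were rinsed twice with 0.9% saline. Urine and each wash were extracted directly, analysed separately and summed. Feces were homogenized in PBS (5 ml/g), extracted with acetonitrile and measured by HPLC. Results were expressed as % of dose.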

[9] = Urinary and fecal excretion, higher dose in CD-1 mice; assay type: in vivo; conditions: 40 mg/kg i.v.
[10] = Preliminary pharmacokinetics; assay type: in vivo, female Sprague-Dawley rats; conditions: rats, oral 2.5 vs 5 mg/kg; exception intestine
In short: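 Female Sprague-Dawley rats received oral doses of 2.5 or 5 mg/kg in (PEG400/EtOH/Tween 80 = 6:3:1)/D5W = 1:2, either as a single dose or once daily for 5 days. Plasma was sampled at 1, 6 and 12 h. Lungs, liver, kidneys, small intestine and small-intestine contents were collected at 12 h on days 1 and 5. Tissues were homogenized in PBS, extracted with acetonitrile and analysed by HPLC.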

[11] = tested on: NCI60; conditions: read-out: average GI50; NCI60 screening, cytotoxic activity; cited from earlier work
[12] = tested on: six different cell lines; conditions: cited from earlier work
[13] = tested on: xenograft models of glioma (SF295), lung (H522), breast (MDA-MB-435), ovarian (OVCAR-3) cancers; conditions: SF295, H522, MDA-MB-435, OVCAR-3 xenografts; cited from earlier work
[14] = tested on: MDA-MB-435 breast cancer xenograft; conditions: oral doses 70-280 mg/kg and i.v. dose 10 mg/kg; cited from earlier work
[15] = in vitro assays and xenograft studies; cited from earlier work
[16] = nude mice, 0.05% Tween 80/Saline, i.p., 15 mg/kg, plasma
[17] = nude mice, 0.05% Tween 80/Saline, p.o., 100 mg/kg, plasma
[18] = nude mice, PEG400/EtOH/Tween 80/D5W, i.p., 50 mg/kg, plasma
[19] = nude mice, PEG400/EtOH/Tween 80/D5W, i.v., 20 mg/kg, plasma
[20] = nude mice, PEG400/EtOH/Tween 80/D5W, p.o., 100 mg/kg, plasma
[21] = CD-1 mice, PEG400/EtOH/Tween 80/D5W, i.v., 2.5 mg/kg, plasma
[22] = CD-1 mice, PEG400/EtOH/Tween 80/D5W, p.o., 2.5 mg/kg, plasma
[23] = CD-1 mice, PEG400/EtOH/Tween 80/D5W, p.o., 5 mg/kg, plasma

**Q.** Which compound remaining intact ([1]; 24-h storage (summary)) does the source give for `COc1cc2cc(C(=O)Nc3cc(N)c4ccccc4c3CCCl)[nH]c2c(OC)c1OC` [ML-970] here?
**A.** approximately 90%

**Q.** And the compound remaining intact ([1]; 24 h, 1 μM)?
**A.** 88.6%

**Q.** And the compound remaining intact ([1]; 24 h, 10 μM)?
**A.** 92.4%

**Q.** And the compound remaining ([1]; 37°C, 8-h incubation, both 1 and 10 μM (summary))?
**A.** approximately 70%

**Q.** What about the compound remaining ([1]; 37°C, 8 h, 1 μM) of the same compound?
**A.** 70.9%

**Q.** What about the compound remaining ([1]; 37°C, 8 h, 10 μM) of the same compound?
**A.** 70.2%

**Q.** What about the compound remaining ([1]; −80°C, 4 weeks, 1 μM) of the same compound?
**A.** 87.5%

**Q.** What about the compound remaining ([1]; −80°C, 4 weeks, 10 μM) of the same compound?
**A.** 89.8%

**Q.** And the degradation on storage ([1]; −80°C, a week of storage)?
**A.** no significant degradation

**Q.** And the “binding to plasma proteins” value ([2]; 0.1 μM)?
**A.** 87.57%

**Q.** What about the “binding to plasma proteins” value ([2]; 1.0 μM) of the same compound?
**A.** 89.31%

**Q.** And the “binding to plasma proteins” value ([2]; 10.0 μM)?
**A.** 90.89%

**Q.** And the “loss of parent compound with S9 enzymes” value [3]?
**A.** no significant loss of the parent compound

**Q.** What about the “loss of parent compound with S9 enzymes” value [4] of the same compound?
**A.** no significant loss of the parent compound

**Q.** And the “loss of parent compound with S9 enzymes” value [5]?
**A.** no significant loss of the parent compound

**Q.** What about the “toxicity observed in pharmacokinetic studies” value ([6]; doses from 10 to 100 mg/kg, soluble and suspension formulations) of the same compound?
**A.** did not observe any toxicity

**Q.** What about the “AUC0~∞” value [6, 16] of the same compound?
**A.** 5350 ng·h/mL

**Q.** What about the “CL or CL/F” value [6, 16] of the same compound?
**A.** 2.67 mL/g/h

**Q.** What about the Cmax [6, 16] of the same compound?
**A.** 1160 ng/mL

**Q.** What about the MRT [6, 16] of the same compound?
**A.** 6.21 h

**Q.** What about the T1/2 [6, 16] of the same compound?
**A.** 6.14 h

**Q.** And the Tmax [6, 16]?
**A.** 1 h

**Q.** What about the “AUC0~∞” value [6, 17] of the same compound?
**A.** 11520 ng·h/mL

**Q.** And the “CL or CL/F” value [6, 17]?
**A.** 8.07 mL/g/h

**Q.** What about the Cmax [6, 17] of the same compound?
**A.** 1520 ng/mL

**Q.** What about the MRT [6, 17] of the same compound?
**A.** 8.1 h

**Q.** What about the T1/2 [6, 17] of the same compound?
**A.** 6.73 h

**Q.** What about the Tmax [6, 17] of the same compound?
**A.** 1 h

**Q.** And the “intact compound in plasma” value ([6]; nude mice, 8 h after i.v. 20 mg/kg)?
**A.** still detectable

**Q.** And the “intact compound in plasma” value ([6]; nude mice, 24 h after i.p. 50 mg/kg)?
**A.** could still be detected

**Q.** And the “intact compound in plasma” value ([6]; nude mice, 24 h after p.o. 100 mg/kg)?
**A.** could still be detected

**Q.** What about the “AUC0~∞” value [6, 18] of the same compound?
**A.** 42110 ng·h/mL

**Q.** What about the “CL or CL/F” value [6, 18] of the same compound?
**A.** 1.19 mL/g/h

**Q.** And the Cmax [6, 18]?
**A.** 20390 ng/mL

**Q.** And the MRT [6, 18]?
**A.** 2.5 h

**Q.** What about the T1/2 [6, 18] of the same compound?
**A.** 4.58 h

**Q.** What about the Tmax [6, 18] of the same compound?
**A.** 0.17 h

**Q.** And the “AUC0~∞” value [6, 19]?
**A.** 14890 ng·h/mL

**Q.** And the “CL or CL/F” value [6, 19]?
**A.** 1.35 mL/g/h

**Q.** What about the Cmax [6, 19] of the same compound?
**A.** 22350 ng/mL

**Q.** And the MRT [6, 19]?
**A.** 0.87 h

**Q.** What about the T1/2 [6, 19] of the same compound?
**A.** 0.78 h

**Q.** And the Tmax [6, 19]?
**A.** 0 h

**Q.** What about the Vss [6, 19] of the same compound?
**A.** 1.18 mL/g

**Q.** What about the “F^oral” value ([6]; nude mice, PEG400/EtOH/Tween 80/D5W, p.o., 100 mg/kg) of the same compound?
**A.** 0.53

**Q.** What about the “AUC0~∞” value [6, 20] of the same compound?
**A.** 39630 ng·h/mL

**Q.** And the “CL or CL/F” value [6, 20]?
**A.** 2.52 mL/g/h

**Q.** And the Cmax [6, 20]?
**A.** 18930 ng/mL

**Q.** What about the MRT [6, 20] of the same compound?
**A.** 2.82 h

**Q.** What about the T1/2 [6, 20] of the same compound?
**A.** 4.26 h

**Q.** And the Tmax [6, 20]?
**A.** 0.5 h

**Q.** And the “time to highest plasma concentration” value ([6]; nude mice, i.p. 50 mg/kg)?
**A.** 10 min

**Q.** And the “time to highest plasma concentration” value ([6]; nude mice, oral gavage 100 mg/kg)?
**A.** 30 min

**Q.** And the “AUC0~∞” value [7, 21]?
**A.** 1960 ng·h/mL

**Q.** What about the “CL or CL/F” value [7, 21] of the same compound?
**A.** 1.27 mL/g/h

**Q.** And the Cmax [7, 21]?
**A.** 4340 ng/mL

**Q.** And the MRT [7, 21]?
**A.** 2.76 h

**Q.** What about the T1/2 [7, 21] of the same compound?
**A.** 0.31 h

**Q.** What about the Tmax [7, 21] of the same compound?
**A.** 0 h

**Q.** What about the Vss [7, 21] of the same compound?
**A.** 3.52 mL/g

**Q.** And the “F^oral” value ([7]; CD-1 mice, PEG400/EtOH/Tween 80/D5W, p.o., 2.5 mg/kg)?
**A.** 0.43

**Q.** What about the “AUC0~∞” value [7, 22] of the same compound?
**A.** 850 ng·h/mL

**Q.** What about the “CL or CL/F” value [7, 22] of the same compound?
**A.** 2.61 mL/g/h

**Q.** And the Cmax [7, 22]?
**A.** 550 ng/mL

**Q.** What about the MRT [7, 22] of the same compound?
**A.** 8.28 h

**Q.** And the T1/2 [7, 22]?
**A.** 10.73 h

**Q.** What about the Tmax [7, 22] of the same compound?
**A.** 0.08 h

**Q.** What about the “F^oral” value ([7]; CD-1 mice, PEG400/EtOH/Tween 80/D5W, p.o., 5 mg/kg) of the same compound?
**A.** 0.44

**Q.** And the “AUC0~∞” value [7, 23]?
**A.** 1730 ng·h/mL

**Q.** And the “CL or CL/F” value [7, 23]?
**A.** 3.22 mL/g/h

**Q.** What about the Cmax [7, 23] of the same compound?
**A.** 990 ng/mL

**Q.** And the MRT [7, 23]?
**A.** 1.8 h

**Q.** What about the T1/2 [7, 23] of the same compound?
**A.** 2.97 h

**Q.** And the Tmax [7, 23]?
**A.** 0.5 h

**Q.** And the tissue distribution ([7]; mice, i.v. 2.5 mg/kg and p.o. 2.5 mg/kg, levels stayed relatively high for at least 24 h)?
**A.** high levels of ML-970 in the liver, gallbladder, and small intestine

**Q.** What about the “compound excreted in feces” value [8] of the same compound?
**A.** 1.14%

**Q.** What about the “compound excreted in urine” value [8] of the same compound?
**A.** less than 0.5%

**Q.** What about the “compound excreted in urine” value ([9]; 48 h after treatment) of the same compound?
**A.** about 1%

**Q.** What about the “parental compound excreted in feces” value ([9]; first 8 h) of the same compound?
**A.** less than 0.1%

**Q.** What about the “tissue concentrations between two doses” value [10] of the same compound?
**A.** no significant difference

**Q.** And the GI50 [11]?
**A.** 34 nM

**Q.** And the “cell lines killed in hollow fiber assay” value [12]?
**A.** efficiently killing six different cell lines

**Q.** What about the “hollow fiber assay total score” value [12] of the same compound?
**A.** 54 points

**Q.** What about the “antitumor effects in xenograft models” value [13] of the same compound?
**A.** significant antitumor effects in all of the models

**Q.** What about the tumor growth [14] of the same compound?
**A.** inhibited tumor growth

**Q.** What about the “weight loss (index for host toxicity)” value [14] of the same compound?
**A.** no weight loss

**Q.** What about the “liver and bone marrow toxicity compared with other CC-1065 analogs” value [15] of the same compound?
**A.** decreased liver and bone marrow toxicity
